MrgX1 antagonist: antagonists of human MrgX1 receptor | 310,000 tested, 1.3% active | Q96LB2 | MRGX1-HEK293 calcium flux, Fluo-4, BAM8-22 antagonism; hits give low values | B-score at 10 µM;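 active means calcium-response B-score plate-corrected more than 3 library SD below zero, starting fluorescence within 5 deviations, no agonist response on first addition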;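 further: peak minus trough fluorescence over baseline after final BAM8-22 challenge near maximal dose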
Target sequence (Q96LB2 whole entry, looked up): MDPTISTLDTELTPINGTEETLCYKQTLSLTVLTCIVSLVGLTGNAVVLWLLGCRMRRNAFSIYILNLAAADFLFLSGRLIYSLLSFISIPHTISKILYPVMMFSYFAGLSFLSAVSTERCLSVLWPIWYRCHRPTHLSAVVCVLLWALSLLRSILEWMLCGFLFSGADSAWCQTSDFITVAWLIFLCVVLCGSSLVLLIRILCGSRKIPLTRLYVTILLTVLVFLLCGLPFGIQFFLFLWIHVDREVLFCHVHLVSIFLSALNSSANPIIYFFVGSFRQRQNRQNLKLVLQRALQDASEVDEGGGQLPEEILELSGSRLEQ
RGS4 block: human RGS4 inhibition. HEK293 M3R/RGS4 inducible, Fluo-4 calcium flux; hits give high values; triggered by carbachol at its EC20. 310,000 tested, 0.45% active. B-score at 10 µM. P49798;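 active means B-score, a plate-corrected calcium signal, over three deviations above library mean, with baseline fluorescence within five deviations of library mean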;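 further: RGS4 expression induced by doxycycline in cells with stable M3 receptor; B-score is computed from the integrated fluorescence ratio over baseline after carbachol; higher B-score means a larger calcium signal and so more RGS4 inhibition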
Target sequence (P49798 whole entry, looked up): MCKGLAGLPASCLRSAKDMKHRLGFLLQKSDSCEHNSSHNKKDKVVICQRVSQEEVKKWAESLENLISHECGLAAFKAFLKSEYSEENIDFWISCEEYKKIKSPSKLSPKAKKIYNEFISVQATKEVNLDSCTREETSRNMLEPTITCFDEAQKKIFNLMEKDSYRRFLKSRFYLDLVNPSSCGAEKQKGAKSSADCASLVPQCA
MrgX1 PAM: human MrgX1 positive allosteric modulation, primary screen; Q96LB2; MrgX1-HEK293, Fluo-4 calcium flux, FDSS; hits give high values; B-score at 10 µM; 310,000 tested, 0.63% active; AID 588675;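 active means plate-corrected calcium response at least 3 library SD above typical, normal starting fluorescence, not activating the receptor alone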;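 further: compound read alongside a low EC10 to EC30 dose of BAM8-22 agonist; peak minus trough fluorescence over baseline measured at the second addition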
RGS4 pot: RGS4 potentiation or activation; 310,000 tested, 0.92% active; HEK293 M3R/inducible RGS4, carbachol calcium flux Fluo4; hits give low values; B-score at 10 µM; AID 463111;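 active means B-score of the integrated calcium signal more than 4 SD below the library mean, with starting fluorescence not abnormally high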;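 further: negative B-score means reduced calcium response which marks RGS4 activation or potentiation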
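Assay system: HEK293 FlpIn-TREx cells, stable M3R, doxycycline-inducible RGS4 / Probe or stimulus: carbachol, ECmax concentration / Times: overnight RGS4 induction, 30 min dye load 37 °C, 20 min compound RT / Signal: kinetic calcium fluorescence imaging with Fluo4-AM dye, 2 µM / Measure: Agonist-evoked peak-minus-minimum fluorescence over baseline, integrated ratio, B score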
MrgX1 agonist: agonists of human MrgX1 receptor; Q96LB2; MrgX1-HEK293 cells, Fluo-4 calcium fluorescence, agonist mode; hits give high values; B-score at 10 µM; 310,000 tested, 0.44% active;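 active means calcium response B-score plate-corrected fluorescence ratio at least 3 library SD, with starting fluorescence B-score inside 5 SD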
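Material: MrgX1-expressing HEK293 cells / Dosing: compound as first of three additions / Incubation: overnight seeding, then 1 h dark dye loading / Signal: Fluo-4 NW calcium fluorescence / Evaluation: B-scored fluorescence response ratio / Benchmarks: positive and negative control wells on each plate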
RGS4 act valid: RGS4 activation, validation assay | shares compounds with RGS4 pot | HEK293 M3R/RGS4 inducible, carbachol calcium flux Fluo4 | inhibition, % at 10 µM | 1,100 tested, 89% active | AID 602282;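 active means inhibition above 3 SD of the buffer control wells, cut at about 41% in these data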;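 further: signal is the integrated peak-minus-minimum Fluo4 fluorescence over baseline ratio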
RGS4 act ctr: activity in cells without induced RGS4 expression. HEK293 M3R non-induced RGS4, Fluo4 calcium flux; after carbachol challenge at its EC90. shares compounds with RGS4 pot. inhibition, % at 10 µM. 1,100 tested, 82% active;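 active means inhibition exceeding 3 SD of buffer-only control wells, cut at about 26% in these data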;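 further: percent drop in integrated peak-minus-baseline over baseline Fluo4 ratio after carbachol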
Active calls of the source: *; i = inactive; nt = no result given. This is a sample that favours compounds with a hit; in the whole collection about 3.5% have one here.

SMILES | MrgX1 antagonist | RGS4 block | MrgX1 PAM | RGS4 pot | MrgX1 agonist | RGS4 act valid | RGS4 act ctr
CCOc1cccc(C(=O)NC(=S)Nc2ccc(N3CCN(CC)CC3)cc2)c1 | i | i | i | -11* | i | 92.0* | 86.8*
CCOC(=O)c1cc2sccc2n1CCCN1C(=O)c2ccccc2C1=O | i | i | i | -7.93* | i | 73.0* | 83.8*
Cc1nc2nc(SCC(=O)NCCCN3CCCCCC3)nn2c(C)c1Cc1ccccc1Cl | i | i | i | -7.92* | i | 82.5* | 44.8*
N=c1c2c(-c3ccccc3)c(-c3ccccc3)n(Cc3ccco3)c2ncn1Cc1ccccc1 | i | i | i | -11* | i | 93.0* | 94.8*
CCOC(=O)C(C(C)=O)c1c(Br)c(O)c(O)c2c(C(=O)c3ccc(C)cc3)coc12 (stereo not given) | i | i | i | -9.24* | i | 41.5* | 38.8*
CCN(CC)C1CCN(C(=O)c2cc(COc3cccc4cccnc34)on2)C1 (stereo not given) | nt | i | nt | -9.15* | nt | 89.5* | 75.3*
CC(C)c1ccc(NC2CCCN(C(=O)CCc3cnn(C)c3)C2)cc1 (stereo not given) | i | i | i | i | i | nt | nt
O=C(CN(Cc1ccccc1F)S(=O)(=O)c1ccc(Cl)cc1)NCC1CCCO1 (stereo not given) | i | i | i | i | i | nt | nt
CS(=O)(=O)c1ccc2nc(NC(=O)c3ccc(Cn4cc(Br)cn4)o3)sc2c1 | i | i | i | -8.81* | i | 63.0* | 0.0
Cc1cccc(CC(=O)NCCN2CCOCC2)c1 | i | i | i | i | i | nt | nt
COc1ccc(C(C[N+](=O)[O-])c2c(C)cc3ccccn23)cc1 (stereo not given) | i | i | i | i | i | nt | nt
COc1cccc(-c2nnc(SCC(=O)Nc3cc(C)ccc3OC)n2N)c1 | i | i | i | i | i | nt | nt
CC(CN1CCN(Cc2ccccc2)CC1)OC(=O)c1ccco1 (stereo not given) | i | i | i | i | i | nt | nt
CCCCN(CC)CCNC(=O)c1cc2c(-c3ccc(Cl)cc3)nn(C)c2s1 | i | i | i | -8.86* | i | 72.5* | 56.8*
C=CCn1c(SCC(=O)c2cccs2)nc2sc(C)c(C)c2c1=O | i | i | i | -9.43* | i | 91.5* | 38.3*
O=C(CN1CCCCCC1)N1c2ccccc2Sc2ccccc21 | i | i | i | -10.6* | i | 91.5* | 91.8*
Cc1ccc(-n2c(SCC(N)=O)nc3c(oc4ccccc43)c2=O)cc1 | i | i | i | i | i | nt | nt
CCN(CC)CCC#CC(O)(c1ccccc1)c1ccccc1 | i | i | i | -8.13* | i | 93.0* | 88.8*
COc1ccc(C(=O)Nc2cccc(-c3nnc(-c4ccco4)o3)c2)cc1 | i | i | i | -9.6* | i | 87.5* | 48.3*
COc1ccc(-c2csc(/C(C#N)=C\c3ccc(OC)c([N+](=O)[O-])c3)n2)cc1 | i | i | i | i | i | nt | nt
O=C(/C=C/c1ccccc1Cl)c1ccc(O)cc1 | i | i | i | i | i | nt | nt
Cc1onc(-c2ccccc2)c1C(=O)N/N=C/C=C/c1ccccc1 | i | i | i | i | i | nt | nt
O=C(Nc1ccc(F)c(Cl)c1)N1CCCCCC1 | i | i | i | i | i | nt | nt
COc1cccc(C(=O)COC(=O)CCC(=O)c2ccccc2)c1 | i | i | i | i | i | nt | nt
Oc1cccc(Nc2nc(NCC3CCCO3)c3ccccc3n2)c1 (stereo not given) | i | i | i | i | i | nt | nt
SMILES | MrgX1 antagonist | RGS4 block | MrgX1 PAM | RGS4 pot | MrgX1 agonist | RGS4 act valid | RGS4 act ctr
COc1ccc(NC(=O)NNS(=O)(=O)c2ccc(OC)c(OC)c2)c(OC)c1 | i | i | i | i | i | nt | nt
Cn1cc(CN2C[C@]3(C)C[C@H]2CC(C)(C)C3)c(-c2ccc3c(c2)OCCO3)n1 | i | i | i | -8.94* | i | 88.0* | 46.8*
Cc1ccccc1N1CCN(CCCN2C(=O)CC(=C(c3ccccc3)c3ccccc3)C2=O)CC1 | i | i | i | -8.36* | i | 89.5* | 43.3*
Cc1ccc(Cc2c(C)nc3nc(SCC(=O)NCCCN4CCCC4)nn3c2C)cc1 | i | i | i | -9.64* | i | 41.0* | 0.0
Cc1ccc(NC(=O)CCNS(=O)(=O)c2ccc(Br)cc2)cc1S(=O)(=O)N1CCOCC1 | i | i | i | i | i | nt | nt
CC(C)CC(O)C1CCN(C(=O)CCc2nnc(-c3ccccc3)o2)CC1 (stereo not given) | i | i | i | i | i | nt | nt
COc1cc(C2C3=C(CCCC3=O)Nc3[nH]n(-c4ccccc4)c(=O)c32)ccc1O (stereo not given) | i | nt | i | nt | i | nt | nt
COc1ccccc1N1CCN(C(=O)C(C)NC(=O)c2cccc([N+](=O)[O-])c2)CC1 (stereo not given) | i | i | i | i | i | nt | nt
Cc1ccc2nc(Cl)c3cc(C(=O)NCCCN4CCCC4)sc3c2c1 | i | i | i | -7.63* | i | 65.0* | 40.3*
Cc1c(C=O)c2ccccn2c1C(=O)c1ccc(F)cc1 | i | i | i | i | i | nt | nt
CSc1cccc(-n2ccc(=O)c(C)c2C)c1 | i | i | i | i | i | nt | nt
CCn1c(C)c(C)c2cc(C(=O)Nc3cccc(Cl)c3)ccc21 | i | i | i | -7.74* | i | 61.0* | 0.0
Cc1ccc(CNC(=O)CSc2nc3c(sc4ccccc43)c(=O)n2CCCN2CCCC2)cc1 | i | i | i | -11* | i | 94.0* | 96.8*
CC(=O)NC1C(OC(=O)/C=C/c2ccccc2)OC(COC(C)=O)C(OC(C)=O)C1OC(C)=O (stereo not given) | i | i | i | i | i | nt | nt
COc1ccccc1-c1nc(-c2ccccc2)[nH]c(=O)c1C#N | i | i | i | i | i | nt | nt
COc1ccc2nc3sc(C(=O)NCCCN4CCc5ccccc5C4)cc3cc2c1 | i | i | i | -8.2* | i | 74.0* | 83.8*
Clc1ccc(-c2csc(N/N=C/c3cccnc3)n2)c(Cl)c1 | i | i | i | i | i | nt | nt
C#CCNC(=O)C1=C[C@H](c2cn(C(C)=O)c3ccccc23)[C@@H](CCCO)[C@H](OCC)O1 | i | i | i | i | i | nt | nt
CN1CCN(CC(=O)N2c3ccccc3Sc3ccccc32)CC1 | i | i | i | -11.3* | i | 91.5* | 75.8*
